{
  "source": "ChEMBL document CHEMBL1821718",
  "about": "“Curcumin recognizes a unique binding site of tubulin” (J Med Chem, 2011)",
  "key": {"[1]": {"assay": "Inhibition of goat brain tubulin polymerization assessed as turbidity by UV spectrophotometry", "set-up": "species or system Capra hircus", "procedure,_shortened": "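Goat brain tubulin in PEM buffer (50 mM PIPES pH 7, 1 mM EGTA, 0.5 mM MgCl2) with 1 mM GTP. Assembly initiated with 10% DMSO at 37 °C and turbidity followed at 360 nm. Half-maximal inhibition taken as the concentration reducing polymer mass by 50%; run in triplicate, at least two repetitions.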"}, "A549 [2]": {"system": "A549", "assay": "Disruption of human A549 cell morphology at 2.5 to 5 uM after 24 hrs by phase contrast microscopy", "type": "functional, cell-based", "procedure,_shortened": "(§1)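 A549 and HeLa cells grown in DMEM with 10% FBS at 37 °C, 5% CO2, exposed to 2.5 or 5 μM compound for 24 h. Morphology of control and treated cells recorded by inverted phase-contrast microscopy.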"}, "A549 [3]": {"system": "A549", "assay": "Disruption of interphase microtubule network in human A549 cells at 2.5 uM after 24 hrs by confocal microscopy", "type": "functional, cell-based", "procedure,_shortened": "(§2)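 A549 or HeLa cells at 10^6 cells/mL exposed to 0–2.5 μM compound for 24 h. PBS-washed, fixed in 2% paraformaldehyde, permeabilized 1 h (0.1% Na citrate, 0.1% Triton), blocked in 5% BSA. Stained with mouse anti-α-tubulin (1:200) then rhodamine anti-mouse IgG (1:150) plus DAPI 1 μg/mL. Interphase network imaged by confocal microscopy; n = 3.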"}, "A549 [4]": {"system": "A549", "assay": "Induction of apoptosis in human A549 cells assessed as apoptotic cells at 5 uM after 48 hrs by FITC-conjugated annexin-V/PI assay", "type": "functional", "procedure,_shortened": "(§3)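 About 1 × 10^6 A549 or HeLa cells treated with 0–5 μM compound for 48 h. Stained 15 min at room temperature in the dark with FITC-annexin V (1 μg/mL) and PI (0.5 μg/mL) in Ca2+-enriched binding buffer. Annexin-V-positive fraction quantified by flow cytometry.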"}, "[5]": {"assay": "Binding affinity to goat brain tubulin by spectrofluorimetry"}, "HeLa [6]": {"system": "HeLa", "assay": "Induction of apoptosis in human HeLa cells assessed as apoptotic cells at 5 uM after 48 hrs by FITC-conjugated annexin-V/PI assay", "type": "functional", "procedure,_shortened": "as §3"}, "MCF7": {"system": "MCF7", "assay": "Cell cycle arrest in nocodazole pre-treated human MCF7 cells", "type": "functional, cell-based"}, "HeLa (Homo sapiens)": {"system": "HeLa (Homo sapiens)", "assay": "Induction of cell cycle arrest in human HeLa cells assessed as accumulation in G2/M phase at 5 uM after 24 hrs by flow cytometry"}, "HeLa [7]": {"system": "HeLa", "assay": "Induction of cell cycle arrest in human HeLa cells assessed as accumulation in G2/M phase at 5 uM after 24 hrs by flow cytometry", "type": "functional, cell-based"}, "A549 [8]": {"system": "A549", "assay": "Induction of apoptosis in human A549 cells assessed as abnormality in nuclear DNA at 5 uM by DAPI staining technique", "type": "functional, cell-based"}, "A549 [9]": {"system": "A549", "assay": "Antiproliferative activity against human A549 cells assessed as loss of cell viability after 48 hrs by MTT assay", "type": "functional, cell-based", "conditions": "A549, 48 h", "procedure,_shortened": "(§4)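 Cells seeded at 1 × 10^4 per well in DMEM with 10% FBS, 1 mM L-glutamine and antibiotics at 37 °C, 5% CO2. Exposed to 0–50 μM compound for 48 h. MTT (2 mg/mL in PBS) added until purple precipitate formed; absorbance read at 570 nm against 650 nm reference. Mean ± SEM, n = 4; IC50 taken from concentration-response.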"}, "HeLa [10]": {"system": "HeLa", "assay": "Induction of apoptosis in human HeLa cells assessed as abnormality in nuclear DNA at 5 uM by DAPI staining technique", "type": "functional, cell-based"}, "HeLa [11]": {"system": "HeLa", "assay": "Disruption of human HeLa cell morphology at 2.5 to 5 uM after 24 hrs by phase contrast microscopy", "type": "functional, cell-based", "procedure,_shortened": "as §1"}, "A549 [12]": {"system": "A549", "assay": "Perturbation of spindle microtubule and chromosomal organization in human A549 cells at 2.5 uM after 24 hrs by immunofluorescence method", "type": "functional, cell-based", "procedure,_shortened": "(§5)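 Cells exposed to 0–2.5 μM compound for 24 h, fixed in 2% paraformaldehyde, permeabilized, blocked with 5% BSA. Spindles stained with anti-α-tubulin (1:200) and rhodamine secondary (1:150); chromosomes stained with DAPI (1 μg/mL). Bipolar spindle and metaphase-plate alignment scored by confocal microscopy; three experiments.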"}, "HeLa [13]": {"system": "HeLa", "assay": "Perturbation of spindle microtubule and chromosomal organization in human HeLa cells at 2.5 uM after 24 hrs by immunofluorescence method", "type": "functional, cell-based", "procedure,_shortened": "as §5"}, "HeLa [14]": {"system": "HeLa", "assay": "Disruption of interphase microtubule network in human HeLa cells at 2.5 uM after 24 hrs by confocal microscopy", "type": "functional, cell-based", "procedure,_shortened": "as §2"}, "HeLa [15]": {"system": "HeLa", "assay": "Cell cycle arrest in nocodazole pre-treated human HeLa cells at 5 uM assessed as accumulation in G2/M phase after 8 hrs by flow cytometry", "type": "functional", "procedure,_shortened": "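HeLa cells at 1 × 10^6 cells/mL held 20 h in nocodazole (2 μM in methods; 1.5 μM in text), washed, then given fresh medium with 5 μM compound for 8 h. Fixed in ice-cold methanol, treated 4 h at 37 °C with 1 mg/mL RNase A, stained with PI. G2/M fraction measured by FACS.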"}, "Capra hircus": {"species_on_record": "Capra hircus", "assay": "Binding affinity to goat brain tubulin by isothermal titration calorimetry"}, "HeLa [16]": {"system": "HeLa", "assay": "Antiproliferative activity against human HeLa cells assessed as loss of cell viability after 48 hrs by MTT assay", "type": "functional, cell-based", "procedure,_shortened": "as §4"}, "A549 [17]": {"system": "A549", "assay": "Disruption of interphase microtubule network in human A549 cells after 24 hrs by confocal microscopy", "type": "functional, cell-based", "procedure,_shortened": "as §2"}, "HeLa [18]": {"system": "HeLa", "assay": "Disruption of interphase microtubule network in human HeLa cells after 24 hrs by confocal microscopy", "type": "functional, cell-based", "procedure,_shortened": "as §2"}},
  "note": "Calls of active or inactive are those of the source. The calls are words filed in the database; no cut-off is given here.",
  "data": [
    {"molecule": "COc1cc(/C=C/c2cc(/C=C/c3ccc(O)c(OC)c3)n(-c3ccc(F)cc3)n2)ccc1O", "values": [
      {"measurement": "IC50", "setting": "[1]", "result": 34, "unit": "µM"}
    ]},
    {"molecule": "COc1cc(/C=C/C(=O)CC(=O)/C=C/c2ccc(O)c(OC)c2)ccc1O", "note": "[CURCUMIN]", "values": [
      {"measurement": "Activity", "setting": "A549 [2]", "result": "inactive"},
      {"measurement": "Activity", "setting": "A549 [3]", "result": "inactive"},
      {"measurement": "Activity", "setting": "A549 [4]", "result": 16, "unit": "%"},
      {"measurement": "Ka", "setting": "[5]", "result": 5.01, "unit": "×10⁵ /M"},
      {"measurement": "Activity", "setting": "HeLa [6]", "result": 8, "unit": "%"},
      {"measurement": "Activity", "setting": "MCF7", "result": "Active"},
      {"measurement": "Activity", "setting": "HeLa (Homo sapiens)", "result": "inactive"},
      {"measurement": "Activity", "setting": "HeLa [7]", "result": "inactive"},
      {"measurement": "Activity", "setting": "A549 [8]", "result": "inactive"},
      {"measurement": "IC50", "setting": "A549 [9]", "result": 17, "unit": "µM"},
      {"measurement": "Activity", "setting": "HeLa [10]", "result": "inactive"},
      {"measurement": "Activity", "setting": "HeLa [11]", "result": "inactive"},
      {"measurement": "IC50", "setting": "[1]", "result": 20, "unit": "µM"},
      {"measurement": "Activity", "setting": "A549 [12]", "result": "inactive"},
      {"measurement": "Activity", "setting": "HeLa [13]", "result": "inactive"},
      {"measurement": "Activity", "setting": "HeLa [14]", "result": "inactive"},
      {"measurement": "Activity", "setting": "HeLa [15]", "result": 18, "unit": "%"}
    ]},
    {"molecule": "O=C(O)/C=C/c1ccc(O)c(O)c1", "values": [
      {"measurement": "Activity", "setting": "Capra hircus", "result": "inactive"}
    ]},
    {"molecule": "O=C(O)/C=C/c1ccccc1", "values": [
      {"measurement": "Activity", "setting": "Capra hircus", "result": "inactive"}
    ]},
    {"molecule": "COc1ccc(-n2nc(/C=C/c3ccc(O)c(OC)c3)cc2/C=C/c2ccc(O)c(OC)c2)cc1", "values": [
      {"measurement": "IC50", "setting": "[1]", "result": 38, "unit": "µM"}
    ]},
    {"molecule": "COc1cc(C=C(C(=O)/C=C/c2ccc(O)c(OC)c2)C(=O)/C=C/c2ccc(O)c(OC)c2)ccc1O", "values": [
      {"measurement": "Activity", "setting": "A549 [2]", "result": "Active"},
      {"measurement": "Activity", "setting": "A549 [3]", "result": "Active"},
      {"measurement": "Activity", "setting": "A549 [4]", "result": 45, "unit": "%"},
      {"measurement": "Ka", "setting": "[5]", "result": 2.5, "unit": "×10⁶ /M"},
      {"measurement": "Activity", "setting": "HeLa [6]", "result": 38, "unit": "%"},
      {"measurement": "IC50", "setting": "HeLa [16]", "result": 6, "unit": "µM"},
      {"measurement": "Activity", "setting": "HeLa [7]", "result": "inactive"},
      {"measurement": "Activity", "setting": "A549 [8]", "result": "Active"},
      {"measurement": "IC50", "setting": "A549 [9]", "result": 7, "unit": "µM"},
      {"measurement": "Activity", "setting": "HeLa [10]", "result": "Active"},
      {"measurement": "Activity", "setting": "HeLa [11]", "result": "Active"},
      {"measurement": "Activity", "setting": "A549 [17]", "result": "Dose-dependent effect"},
      {"measurement": "IC50", "setting": "[1]", "result": 16, "unit": "µM"},
      {"measurement": "Activity", "setting": "A549 [12]", "result": "Active"},
      {"measurement": "Activity", "setting": "HeLa [13]", "result": "Active"},
      {"measurement": "Activity", "setting": "HeLa [14]", "result": "Active"},
      {"measurement": "Activity", "setting": "HeLa [18]", "result": "Dose-dependent effect"},
      {"measurement": "Activity", "setting": "HeLa [15]", "result": 35, "unit": "%"}
    ]},
    {"molecule": "COc1cc(/C=C/c2cc(/C=C/c3ccc(O)c(OC)c3)n(-c3cccc([N+](=O)[O-])c3)n2)ccc1O", "values": [
      {"measurement": "IC50", "setting": "[1]", "result": 36, "unit": "µM"}
    ]},
    {"molecule": "COc1cc(/C=C/c2cc(/C=C/c3ccc(O)c(OC)c3)on2)ccc1O", "values": [
      {"measurement": "IC50", "setting": "[1]", "result": 26, "unit": "µM"}
    ]},
    {"molecule": "COc1cc(/C=C/c2cc(/C=C/c3ccc(O)c(OC)c3)[nH]n2)ccc1O", "note": "[CURCUMIN PYRAZOLE]", "values": [
      {"measurement": "IC50", "setting": "[1]", "result": 23, "unit": "µM"}
    ]},
    {"molecule": "COc1ccc(/C=C/C(=O)O)cc1OC", "values": [
      {"measurement": "Activity", "setting": "Capra hircus", "result": "inactive"}
    ]},
    {"molecule": "COc1cc(/C=C/C(=O)CC(=O)/C=C/c2ccc(OC(C)=O)c(OC)c2)ccc1OC(C)=O", "values": [
      {"measurement": "IC50", "setting": "[1]", "result": 60, "unit": "µM"}
    ]},
    {"molecule": "O=C(O)/C=C/c1ccccc1O", "values": [
      {"measurement": "Activity", "setting": "Capra hircus", "result": "inactive"}
    ]},
    {"molecule": "O=C(O)/C=C/c1ccc(O)cc1O", "values": [
      {"measurement": "Activity", "setting": "Capra hircus", "result": "inactive"}
    ]}
  ]
}
